From PMC5087331 (Journal of Medicinal Chemistry, 2016)

Key:
[1] = biological target: FimH lectin domain (FimHL) (Escherichia coli, UniProt P08191); test: Differential scanning fluorimetry; assay type: binding; conditions: isothermal shift melting point assay
Outline: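 FimH lectin domain (FimHL) at 10 μM, heated with or without 100 μM mannoside. Melting temperature measured by differential scanning fluorimetry. Value is the shift in melting temperature relative to protein without mannoside.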

[2] = test system: clinical E. coli strain UTI89; test: Hemagglutination inhibition; assay type: cell-based, Escherichia coli
[3] = test system: UTI89KAN (UPEC); test: Prophylactic treatment of acute urinary tract infection in mice; assay type: in vivo, C3H/HeN female mice; conditions: 25 mg/kg PO 30 min prior to UPEC infection, bacterial titers 6 h postinfection
Outline: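 6–8-week female C3H/HeN mice were dosed orally with 25 mg/kg test compound in 10% cyclodextrin. After 30 min they were inoculated transurethrally under isoflurane with 1–2 × 10^7 UTI89KAN (grown 2 × 24 h static in LB, 37 °C; washed, in PBS). At 6 h, bladders were homogenised and plated on LB + 50 μg/mL kanamycin. Geometric means from ≥2 experiments; Mann–Whitney versus vehicle.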

[4] = test system: UTI89KAN (UPEC); test: Treatment of chronic urinary tract infection in mice; assay type: in vivo, C3H/HeN female mice; conditions: chronic UTI
Outline: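 Female C3H/HeN mice were infected transurethrally with 1–2 × 10^8 UTI89KAN. Urine titers were taken on day 12, and mice with ≥10^5 were counted as chronic. At 2 weeks they received oral test compound (25 or 50 mg/kg) in 100 μL 10% cyclodextrin. Bladders were harvested at set times after dosing and plated on kanamycin LB. Geometric means; Mann–Whitney versus vehicle or 0 h.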

[5] = 25 mg/kg oral, 12 h post treatment

Sequence of FimH lectin domain (FimHL) (P08191 22-179): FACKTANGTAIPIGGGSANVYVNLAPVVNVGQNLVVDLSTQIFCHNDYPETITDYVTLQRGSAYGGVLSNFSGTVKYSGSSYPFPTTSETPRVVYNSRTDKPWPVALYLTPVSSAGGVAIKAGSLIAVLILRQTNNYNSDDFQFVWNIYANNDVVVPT

SMILES: COC(=O)c1cccc(-c2ccc(N[C@H]3O[C@H](CO)[C@@H](O)[C@H](O)[C@@H]3O)cc2)c1 [compound 2, 4′-(α-D-Mannopyranosylamino)-[1,1′biphenyl]-3-carboxylic Acid Methyl Ester]
- binding affinity to FimH relative to 1 [1]: equivalent binding affinity to FimH

SMILES: CNC(=O)c1cccc(-c2ccc([C@H](O)[C@H]3O[C@H](CO)[C@@H](O)[C@H](O)[C@@H]3O)cc2)c1 [6S, 4′-[(α-D-Mannopyranosyl)-(S)-hydroxymethyl]-N-methyl-[1,1′biphenyl]-3-carboxamide]
- fold less potency in the HA assay than 5 ([2]; comparator 5): 25 fold

SMILES: CNC(=O)c1cccc(-c2ccc(C[C@H]3O[C@H](CO)[C@@H](O)[C@H](O)[C@@H]3O)c(C)c2)c1 [compound 22, 4′-[(α-D-Mannopyranosyl)methyl]-N,3′-dimethyl-[1,1′biphenyl]-3-carboxamide]
- fold decrease in activity relative to 23 ([2]; comparator 23): 30 fold

SMILES: CNC(=O)c1cccc(-c2ccc(O[C@H]3O[C@H](COC(=O)CN(C)C)[C@@H](O)[C@H](O)[C@@H]3O)c(C)c2)c1 [23c, 4′-[6-O-(N,N-Dimethylaminoacetyl)-α-D-mannopyranosyloxy]-N,3′-dimethyl-[1,1′biphenyl]-3-carboxamide]
- efficacy compared to 23 as prophylaxis therapy [3]: did not show enhanced efficacy

SMILES: CNC(=O)c1cccc(-c2ccc(O[C@H]3O[C@H](COC(C)=O)[C@@H](OC(C)=O)[C@H](OC(C)=O)[C@@H]3OC(C)=O)c(C)c2)c1 [23a, 4′-(2,3,4,6-Tetra-O-acetyl-α-D-mannopyranosyloxy)-N,3′-dimethyl-[1,1′biphenyl]-3-carboxamide]
- efficacy compared to 23 as prophylaxis therapy [3]: improved efficacy compared to 23
- change in bladder burdens compared to vehicle [4, 5]: similar, but statistically significant, decrease in bladder burdens

SMILES: COC(=O)c1cccc(-c2ccc(S[C@H]3O[C@H](CO)[C@@H](O)[C@H](O)[C@@H]3O)cc2)c1 [compound 3, 4′-(α-D-Mannopyranosylthio)-[1,1′biphenyl]-3-carboxylic Acid Methyl Ester]
- binding affinity to FimH relative to 1 [1]: equivalent binding affinity to FimH

SMILES: CNC(=O)c1cccc(-c2ccc([C@@H](O)[C@H]3O[C@H](CO)[C@@H](O)[C@H](O)[C@@H]3O)c(C)c2)c1 [21R, 4′-[(α-D-Mannopyranosyl)-(R)-hydroxymethyl]-N,3′-dimethyl-[1,1′biphenyl]-3-carboxamide]
- bladder burdens relative to untreated mice [4, 5]: three logs lower
- change in bladder burdens compared to vehicle [4, 5]: dramatic and significant decrease in CFUs

SMILES: CNC(=O)c1cccc(-c2ccc(O[C@H]3O[C@H](COP(=O)(O)O)[C@@H](O)[C@H](O)[C@@H]3O)c(C)c2)c1 [23b, 4′-(6-Dihydrogen Phosphate-α-D-mannopyranosyloxy)-N,3′-dimethyl-[1,1′biphenyl]-3-carboxamide]
- efficacy compared to 23 as prophylaxis therapy [3]: improved efficacy compared to 23

SMILES: CNC(=O)c1cc(C(=O)NC)cc(-c2ccc(O[C@H]3O[C@H](CO)[C@@H](O)[C@H](O)[C@@H]3O)c(C)c2)c1 [compound 24]
- fold more potent than 23 in HA assay ([2]; comparator 23): 4 fold
- change in bladder burdens compared to vehicle [4, 5]: noticeable, but not significant, decrease in bladder burdens
- bladder burden at 6 h ([4]; 50 mg/kg oral): 10^4 CFUs
- bladder burden at 12 hours (geometric mean) ([4]; 50 mg/kg oral): 10^5
- bladder burden 2 h postdosing ([4]; 50 mg/kg oral, from 10^7 CFUs at 0 h): approximately 10^5 CFUs
